Measured values: ChEMBL document CHEMBL1143667, “Synthesis and pharmacological evaluation of 6,7-indolo/thiazolo-morphinans--further SAR of levorphanol” (J Med Chem, 2007)
Calls of active or inactive are those of the source. The calls are words filed in the database; no cut-off is given here.

Assays:
[1] = target: T1, Mu-type opioid receptor (Homo sapiens, UniProt P35372); test: Displacement of [3H]DAMGO from human mu opioid receptor expressed in CHO membrane; format: cell membranes
Summary of the method: (§1)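 CHO membranes (0.5 mg protein/sample) incubated 60 min at 25 °C with [3H]DAMGO (µ) or [3H]U69,593 (κ) and 12 compound concentrations in 1 mL 50 mM Tris-HCl, pH 7.5. Nonspecific binding with 10 µM naloxone. Mean ± SEM of three experiments in triplicate.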

[2] = target: T2, Delta-type opioid receptor (Homo sapiens, UniProt P41143); test: Displacement of [3H]naltrindole from human delta opioid receptor expressed in CHO membrane; format: cell membranes
Summary of the method: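 CHO membranes (0.5 mg protein/sample) incubated at 25 °C with δ-specific radioligand and 12 compound concentrations in 1 mL 50 mM Tris-HCl, pH 7.5; nonspecific binding with 10 µM naloxone. Three experiments in triplicate.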

[3] = target: T3, Kappa-type opioid receptor (Homo sapiens, UniProt P41145); test: Displacement of [3H]U-69593 from human kappa opioid receptor expressed in CHO membrane; format: cell membranes; summary of the method: as §1
[4] = target: Opioid receptors; mu & kappa (Homo sapiens) (UniProt P41145+P35372); test: Selectivity for human kappa opioid receptor over human mu opioid receptor; format: protein assay
[5] = target: Opioid receptors; delta & kappa (Homo sapiens) (UniProt P41145+P41143); test: Selectivity for human kappa opioid receptor over human delta opioid receptor; format: protein assay
[6] = target: T1, Mu-type opioid receptor; test: Agonist activity at human mu opioid receptor expressed in CHO membrane assessed as stimulation of [35S]GTPgammaS binding; format: functional, cell membranes
Summary of the method: (§2)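 Membranes from CHO cells stably expressing human κ (15 µg protein/tube) or µ (7.5 µg/tube) receptor; 12 agonist concentrations, 60 min at 30 °C in Tris-HCl/MgCl2/NaCl/EGTA buffer pH 7.4 with 3 µM GDP and [35S]GTPγS (0.8 nM). Nonspecific binding with 10 µM unlabeled GTPγS; filtration, scintillation counting. Stimulation as % over basal; at least three experiments in triplicate.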

[7] = target: T1, Mu-type opioid receptor; test: Antagonist activity at human mu opioid receptor expressed in CHO membrane assessed as inhibition of DAMGO-induced [35S]GTP-gamma-S binding; format: functional, cell membranes
Summary of the method: (§3)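 Antagonism measured in CHO membranes expressing κ receptor with 100 nM U50,488, or µ receptor with 200 nM DAMGO, plus test compound and 0.8 nM [35S]GTPγS, 3 µM GDP. Filtration and scintillation readout; IC50 and Imax from three experiments in triplicate.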

[8] = target: T3, Kappa-type opioid receptor; test: Agonist activity at human kappa opioid receptor expressed in CHO membrane assessed as stimulation of [35S]GTP-gamma-S binding; format: functional, cell membranes; summary of the method: as §2
[9] = target: T3, Kappa-type opioid receptor; test: Antagonist activity at human kappa opioid receptor expressed in CHO membrane assessed as inhibition of U50488-induced [35S]GTP-gamma-S binding; format: functional, cell membranes; summary of the method: as §3
[10] = target: T2, Delta-type opioid receptor; test: Agonist activity at human delta opioid receptor expressed in CHO membrane assessed as stimulation of [35S]GTP-gamma-S binding; format: functional, cell membranes
[11] = target: T2, Delta-type opioid receptor; test: Antagonist activity at human delta opioid receptor expressed in CHO membrane assessed as inhibition of SNC80-induced [35S]GTPgammaS binding; format: functional, cell membranes

Chain of Opioid receptors; mu & kappa (Homo sapiens) (P35372 whole entry, looked up): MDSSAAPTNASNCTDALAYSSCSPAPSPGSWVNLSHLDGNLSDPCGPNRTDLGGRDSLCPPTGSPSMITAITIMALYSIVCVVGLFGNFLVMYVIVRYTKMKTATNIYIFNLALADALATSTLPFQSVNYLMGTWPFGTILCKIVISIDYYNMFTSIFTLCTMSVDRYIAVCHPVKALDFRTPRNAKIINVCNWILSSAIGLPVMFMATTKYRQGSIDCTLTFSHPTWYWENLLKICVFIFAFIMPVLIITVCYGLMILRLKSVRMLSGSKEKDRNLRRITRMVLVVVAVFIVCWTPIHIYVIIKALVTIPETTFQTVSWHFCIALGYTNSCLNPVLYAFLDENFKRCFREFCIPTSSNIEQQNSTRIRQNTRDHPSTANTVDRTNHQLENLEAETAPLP
Chain of Opioid receptors; mu & kappa (Homo sapiens) (P41145 whole entry, looked up): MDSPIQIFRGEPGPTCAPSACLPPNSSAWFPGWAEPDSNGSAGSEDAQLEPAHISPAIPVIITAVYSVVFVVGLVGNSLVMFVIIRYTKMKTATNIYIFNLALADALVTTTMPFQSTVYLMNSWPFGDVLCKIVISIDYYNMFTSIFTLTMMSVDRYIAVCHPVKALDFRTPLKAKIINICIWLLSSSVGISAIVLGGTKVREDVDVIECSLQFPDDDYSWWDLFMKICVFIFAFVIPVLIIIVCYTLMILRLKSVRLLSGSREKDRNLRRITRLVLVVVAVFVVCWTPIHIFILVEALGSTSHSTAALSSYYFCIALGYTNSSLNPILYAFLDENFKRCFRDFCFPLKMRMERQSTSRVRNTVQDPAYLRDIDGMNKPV
T1 sequence (P35372 whole entry): as the sequence (P35372 whole entry, looked up) above
T2 sequence (P41143 whole entry): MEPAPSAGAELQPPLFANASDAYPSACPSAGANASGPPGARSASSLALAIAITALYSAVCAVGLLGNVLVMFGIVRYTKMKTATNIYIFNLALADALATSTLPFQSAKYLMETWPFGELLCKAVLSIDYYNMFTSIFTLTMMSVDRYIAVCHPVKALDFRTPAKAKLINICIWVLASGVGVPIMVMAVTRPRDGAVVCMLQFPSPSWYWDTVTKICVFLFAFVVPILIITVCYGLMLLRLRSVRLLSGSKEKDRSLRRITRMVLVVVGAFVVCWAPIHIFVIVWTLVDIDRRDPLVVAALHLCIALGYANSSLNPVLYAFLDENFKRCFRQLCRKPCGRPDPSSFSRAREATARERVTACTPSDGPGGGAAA
Chain of Opioid receptors; delta & kappa (Homo sapiens) (P41143 whole entry, looked up): as the sequence (P41143 whole entry) above
Chain of Opioid receptors; delta & kappa (Homo sapiens) (P41145 whole entry, looked up): as the sequence (P41145 whole entry, looked up) above
T3 sequence (P41145 whole entry): as the sequence (P41145 whole entry, looked up) above

Row | Structure (SMILES) | Ki [1] | Ki [2] | Ki [3] | Ratio Ki [4] | Ratio Ki [5] | EC50 [6] | Emax [6] | IC50 [7] | Imax [7] | EC50 [8] | Emax [8] | Activity [9] | EC50 [10] | Emax [10] | Activity [11] | IC50 [11] | Imax [11] | IC50 [9] | Imax [9]
1 | COc1ccc2c(c1)[C@]13CCN(CC4CC4)[C@H](C2)[C@@H]1Cc1c([nH]c2ccccc12)C3 | 5.9 nM | 1.5 nM | 1.4 nM | 4 | 1 | 1.7 nM | 72% | 440 nM | 43% | 24 nM | 68% | inactive | 1.5 nM | 56% | inactive | – | – | – | –
2 | CN1CC[C@]23Cc4[nH]c5ccccc5c4C[C@H]2[C@H]1Cc1ccc(O)cc13 | 22 nM | 0.35 nM | 14 nM | 1.6 | 0.03 | – | – | – | – | – | – | – | 0.47 nM | 23% | – | 1.5 nM | 45% | – | –
3 | CN1CC[C@]23Cc4nc(N)sc4C[C@H]2[C@H]1Cc1ccc(O)cc13 | 0.49 nM | 4.2 nM | 2.2 nM | 0.2 | 2 | 140 nM | 42% | – | 45% | 21 nM | 44% | inactive | 8.4 nM | 67% | inactive | – | – | – | –
4 | COc1ccc2c(c1)[C@]13CCN(C)[C@H](C2)[C@@H]1Cc1c([nH]c2ccccc12)C3 | 340 nM | 35 nM | 390 nM | 0.9 | 0.1 | – | – | – | – | – | – | – | – | – | – | – | – | – | –
5 | COc1ccc2c(c1)[C@]13CCN(CC4CCC4)[C@H](C2)[C@@H]1Cc1c([nH]c2ccccc12)C3 | 330 nM | 8.7 nM | 89 nM | 4 | 0.1 | – | – | – | – | – | – | – | 23 nM | 54% | inactive | – | – | – | –
6 | Nc1nc2c(s1)C[C@H]1[C@H]3Cc4ccc(O)cc4[C@@]1(CCN3CC1CCC1)C2 | 0.37 nM | 1.1 nM | 0.14 nM | 3 | 8 | 2.6 nM | 33% | 26 nM | 68% | 2.6 nM | 40% | – | 2.5 nM | 51% | inactive | – | – | 93 nM | 44%
7 | Oc1ccc2c(c1)[C@]13CCN(CC4CCC4)[C@H](C2)[C@@H]1Cc1c([nH]c2ccccc12)C3 | 3.9 nM | 0.17 nM | 1 nM | 4 | 0.2 | 110 nM | 68% | – | 23% | 190 nM | 87% | inactive | 0.8 nM | 37% | – | 0.6 nM | 55% | – | –
8 | Nc1nc2c(s1)C[C@H]1[C@H]3Cc4ccc(O)cc4[C@@]1(CCN3CC1CC1)C2 | – | 0.23 nM | 0.07 nM | – | – | – | – | – | – | 0.34 nM | 37% | inactive | 0.17 nM | 49% | inactive | – | – | – | –
9 | Oc1ccc2c(c1)[C@]13CCN(CC4CC4)[C@H](C2)[C@@H]1Cc1c([nH]c2ccccc12)C3 | 1.1 nM | 0.19 nM | 0.64 nM | 2 | 0.3 | 92 nM | 47% | 12 nM | 84% | 61 nM | 67% | – | 0.16 nM | 22% | – | 1.2 nM | 73% | 17 nM | 49%
